Assay results taken from article PMC4547362 (Molecular cancer therapeutics, 2015).
pIC50: −log10 of the molar value. Read-outs that look alike come from different tables or passages of the source. Blank lines part the entries; values can stand above or below the compound they belong to.

Key:
[1] = biological target: T1, Stat3 (Homo sapiens, UniProt P40763); experiment: IL-6-induced Stat3 nuclear translocation in DU145 cells, immunofluorescence; type: cell-based; settings: IL-6 5 nM, IST5-002 even at 50 μM
T1 sequence (P40763 whole entry): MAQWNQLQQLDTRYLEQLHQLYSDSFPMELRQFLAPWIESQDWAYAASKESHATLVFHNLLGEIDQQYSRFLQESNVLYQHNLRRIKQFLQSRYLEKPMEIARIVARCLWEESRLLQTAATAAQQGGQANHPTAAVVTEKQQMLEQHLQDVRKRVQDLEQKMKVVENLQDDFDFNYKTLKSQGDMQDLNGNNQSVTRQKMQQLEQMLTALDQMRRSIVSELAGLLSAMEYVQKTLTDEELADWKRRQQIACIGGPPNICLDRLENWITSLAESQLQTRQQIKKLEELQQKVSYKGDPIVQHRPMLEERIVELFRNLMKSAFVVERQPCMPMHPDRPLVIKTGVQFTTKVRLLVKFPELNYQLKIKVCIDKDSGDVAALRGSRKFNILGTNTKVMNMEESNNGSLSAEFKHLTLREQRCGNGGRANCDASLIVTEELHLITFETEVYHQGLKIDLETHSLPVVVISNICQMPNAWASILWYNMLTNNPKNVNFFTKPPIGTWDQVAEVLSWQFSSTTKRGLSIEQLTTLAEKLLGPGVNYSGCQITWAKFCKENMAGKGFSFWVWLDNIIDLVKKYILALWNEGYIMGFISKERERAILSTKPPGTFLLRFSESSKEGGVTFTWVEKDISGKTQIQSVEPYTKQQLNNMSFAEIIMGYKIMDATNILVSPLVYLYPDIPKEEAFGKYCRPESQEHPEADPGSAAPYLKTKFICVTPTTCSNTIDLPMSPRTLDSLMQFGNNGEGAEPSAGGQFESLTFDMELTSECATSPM

[2] = system: Stat1; settings: cited from earlier work
[3] = system: Stat5; settings: cited from earlier work
[4] = system: Stat5a/b; experiment: Stat5a/b activation and transcriptional activity, side-by-side with IST5-002; type: cell-based
[5] = biological target: T2, Stat5a (Homo sapiens, UniProt P42229); experiment: Stat5a luciferase reporter gene assay; type: cell-based; settings: read-out: IC50, transcriptional activity of Stat5a; PC-3 cells, β-casein-luciferase, hPrl 10 nM 16 h
T2 sequence (P42229 1-794): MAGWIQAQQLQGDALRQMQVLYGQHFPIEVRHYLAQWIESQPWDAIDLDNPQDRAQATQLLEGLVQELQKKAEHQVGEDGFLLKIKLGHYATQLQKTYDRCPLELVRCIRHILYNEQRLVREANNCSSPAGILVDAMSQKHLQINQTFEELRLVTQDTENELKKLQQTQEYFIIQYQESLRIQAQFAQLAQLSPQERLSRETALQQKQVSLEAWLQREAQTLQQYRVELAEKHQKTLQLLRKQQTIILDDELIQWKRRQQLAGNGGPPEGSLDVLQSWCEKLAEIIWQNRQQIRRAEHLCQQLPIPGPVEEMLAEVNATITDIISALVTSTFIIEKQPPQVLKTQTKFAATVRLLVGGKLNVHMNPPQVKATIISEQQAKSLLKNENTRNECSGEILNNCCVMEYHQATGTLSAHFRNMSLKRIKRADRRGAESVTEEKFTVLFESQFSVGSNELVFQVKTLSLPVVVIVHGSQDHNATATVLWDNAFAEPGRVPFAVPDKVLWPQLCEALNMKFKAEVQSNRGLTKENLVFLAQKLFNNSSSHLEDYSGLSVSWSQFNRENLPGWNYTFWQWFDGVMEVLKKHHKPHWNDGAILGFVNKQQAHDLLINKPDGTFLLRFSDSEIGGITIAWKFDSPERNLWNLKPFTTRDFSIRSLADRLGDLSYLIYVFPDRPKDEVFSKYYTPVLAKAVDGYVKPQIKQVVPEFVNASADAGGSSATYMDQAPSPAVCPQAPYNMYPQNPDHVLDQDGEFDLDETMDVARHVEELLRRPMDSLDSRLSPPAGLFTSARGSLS

[6] = biological target: Stat5b (Homo sapiens, UniProt P51692); experiment: Stat5b luciferase reporter gene assay; type: cell-based; settings: read-out: IC50, transcriptional activity of Stat5b; PC-3 cells, β-casein-luciferase, hPrl 10 nM 16 h
Sequence of Stat5b (P51692 whole entry, species assumed): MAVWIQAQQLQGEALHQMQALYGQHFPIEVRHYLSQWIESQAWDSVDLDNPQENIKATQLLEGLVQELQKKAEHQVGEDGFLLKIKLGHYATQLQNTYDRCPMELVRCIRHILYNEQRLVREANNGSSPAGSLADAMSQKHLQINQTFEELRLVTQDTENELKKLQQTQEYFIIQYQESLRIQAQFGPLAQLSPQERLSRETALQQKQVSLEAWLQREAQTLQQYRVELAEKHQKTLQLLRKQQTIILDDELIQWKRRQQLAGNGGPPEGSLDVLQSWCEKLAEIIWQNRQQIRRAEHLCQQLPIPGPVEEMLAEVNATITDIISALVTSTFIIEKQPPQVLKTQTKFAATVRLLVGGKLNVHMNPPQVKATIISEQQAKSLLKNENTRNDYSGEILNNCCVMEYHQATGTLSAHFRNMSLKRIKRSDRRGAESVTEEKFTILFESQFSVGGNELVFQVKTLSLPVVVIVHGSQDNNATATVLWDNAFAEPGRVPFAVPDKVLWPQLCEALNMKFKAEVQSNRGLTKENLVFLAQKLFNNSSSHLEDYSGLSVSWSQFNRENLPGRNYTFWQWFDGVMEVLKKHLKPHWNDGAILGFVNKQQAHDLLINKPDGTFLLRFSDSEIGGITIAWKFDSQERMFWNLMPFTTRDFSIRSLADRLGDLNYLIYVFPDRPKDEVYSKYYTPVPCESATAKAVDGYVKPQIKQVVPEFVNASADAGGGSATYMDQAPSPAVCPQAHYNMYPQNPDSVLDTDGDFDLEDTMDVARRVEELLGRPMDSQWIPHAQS

[7] = biological target: T3, Stat5a/b (Homo sapiens, UniProt P42229+P51692); experiment: Bcr-Abl-driven Stat5a/b phosphorylation in K562 cells, immunoblot; type: cell-based; settings: 3 h
T3 sequence (P51692 whole entry, one chain of several): as the sequence (P51692 whole entry, species assumed) above

[8] = biological target: Bcr-Abl (Homo sapiens, UniProt P00519+P11274); experiment: Bcr-Abl tyrosine phosphorylation in K562 cells, immunoblot; type: cell-based
[9] = biological target: Stat5a/b (Mus musculus, UniProt P42230+P42232); type: cell-based; settings: read-out: IC50, phosphorylation of Stat5a/b; HC-11 cells, 2 h, then hPrl 30 min
Sequence of Stat5a/b (Mus musculus, UniProt P42230+P42232) (P42230 whole entry): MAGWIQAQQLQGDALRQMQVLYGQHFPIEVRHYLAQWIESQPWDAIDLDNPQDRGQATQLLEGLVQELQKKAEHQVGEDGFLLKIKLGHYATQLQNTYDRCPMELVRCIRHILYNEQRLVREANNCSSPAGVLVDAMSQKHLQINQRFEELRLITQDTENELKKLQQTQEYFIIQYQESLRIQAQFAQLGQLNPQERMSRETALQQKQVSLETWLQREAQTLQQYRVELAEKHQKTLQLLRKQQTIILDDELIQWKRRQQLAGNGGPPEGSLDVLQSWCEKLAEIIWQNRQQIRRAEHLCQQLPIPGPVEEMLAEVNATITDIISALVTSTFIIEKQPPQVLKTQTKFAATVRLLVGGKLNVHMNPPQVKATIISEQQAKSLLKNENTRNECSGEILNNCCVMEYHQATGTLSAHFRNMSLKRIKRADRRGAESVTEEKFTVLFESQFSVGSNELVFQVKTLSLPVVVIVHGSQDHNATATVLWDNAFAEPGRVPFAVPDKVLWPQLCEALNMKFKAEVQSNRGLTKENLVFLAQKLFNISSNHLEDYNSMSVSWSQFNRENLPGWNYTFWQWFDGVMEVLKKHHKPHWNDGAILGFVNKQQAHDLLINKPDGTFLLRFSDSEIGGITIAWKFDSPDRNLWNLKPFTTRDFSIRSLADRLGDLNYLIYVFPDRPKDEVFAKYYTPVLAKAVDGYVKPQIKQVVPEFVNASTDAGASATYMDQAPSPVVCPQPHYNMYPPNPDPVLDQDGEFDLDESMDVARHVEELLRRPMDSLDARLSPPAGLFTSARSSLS
Sequence of Stat5a/b (Mus musculus, UniProt P42230+P42232) (P42232 whole entry): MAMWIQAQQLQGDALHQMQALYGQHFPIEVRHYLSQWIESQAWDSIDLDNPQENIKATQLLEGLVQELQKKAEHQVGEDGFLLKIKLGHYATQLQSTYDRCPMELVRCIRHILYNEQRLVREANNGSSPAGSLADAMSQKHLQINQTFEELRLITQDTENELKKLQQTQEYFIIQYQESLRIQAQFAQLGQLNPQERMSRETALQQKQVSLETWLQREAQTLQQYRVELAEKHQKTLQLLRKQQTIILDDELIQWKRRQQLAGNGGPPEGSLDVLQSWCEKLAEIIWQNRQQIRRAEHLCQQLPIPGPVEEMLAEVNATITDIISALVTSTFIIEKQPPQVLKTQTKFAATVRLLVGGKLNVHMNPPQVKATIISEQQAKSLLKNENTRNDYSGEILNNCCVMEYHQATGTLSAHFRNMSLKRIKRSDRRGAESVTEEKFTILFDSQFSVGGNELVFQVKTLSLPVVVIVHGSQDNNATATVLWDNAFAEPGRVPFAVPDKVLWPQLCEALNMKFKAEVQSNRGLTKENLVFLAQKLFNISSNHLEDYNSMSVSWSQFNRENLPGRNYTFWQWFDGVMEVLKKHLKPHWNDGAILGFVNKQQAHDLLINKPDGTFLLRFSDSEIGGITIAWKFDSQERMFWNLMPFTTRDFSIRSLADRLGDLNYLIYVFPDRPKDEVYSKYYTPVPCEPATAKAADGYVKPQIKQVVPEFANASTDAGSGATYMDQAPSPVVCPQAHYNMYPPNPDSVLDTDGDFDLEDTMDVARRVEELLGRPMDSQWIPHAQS

[10] = biological target: T3, Stat5a/b; experiment: Cell-based immunoassay for tyrosine-phosphorylated Stat5a/b in T47D cells; settings: read-out: IC50, phosphorylation of Stat5a/b, 2 h, then hPrl
[11] = biological target: Jak2 (Homo sapiens, UniProt O60674); experiment: Jak2 phosphorylation in CWR22Rv1 cells, immunoprecipitation and immunoblot; type: cell-based
Sequence of Jak2 (O60674 whole entry): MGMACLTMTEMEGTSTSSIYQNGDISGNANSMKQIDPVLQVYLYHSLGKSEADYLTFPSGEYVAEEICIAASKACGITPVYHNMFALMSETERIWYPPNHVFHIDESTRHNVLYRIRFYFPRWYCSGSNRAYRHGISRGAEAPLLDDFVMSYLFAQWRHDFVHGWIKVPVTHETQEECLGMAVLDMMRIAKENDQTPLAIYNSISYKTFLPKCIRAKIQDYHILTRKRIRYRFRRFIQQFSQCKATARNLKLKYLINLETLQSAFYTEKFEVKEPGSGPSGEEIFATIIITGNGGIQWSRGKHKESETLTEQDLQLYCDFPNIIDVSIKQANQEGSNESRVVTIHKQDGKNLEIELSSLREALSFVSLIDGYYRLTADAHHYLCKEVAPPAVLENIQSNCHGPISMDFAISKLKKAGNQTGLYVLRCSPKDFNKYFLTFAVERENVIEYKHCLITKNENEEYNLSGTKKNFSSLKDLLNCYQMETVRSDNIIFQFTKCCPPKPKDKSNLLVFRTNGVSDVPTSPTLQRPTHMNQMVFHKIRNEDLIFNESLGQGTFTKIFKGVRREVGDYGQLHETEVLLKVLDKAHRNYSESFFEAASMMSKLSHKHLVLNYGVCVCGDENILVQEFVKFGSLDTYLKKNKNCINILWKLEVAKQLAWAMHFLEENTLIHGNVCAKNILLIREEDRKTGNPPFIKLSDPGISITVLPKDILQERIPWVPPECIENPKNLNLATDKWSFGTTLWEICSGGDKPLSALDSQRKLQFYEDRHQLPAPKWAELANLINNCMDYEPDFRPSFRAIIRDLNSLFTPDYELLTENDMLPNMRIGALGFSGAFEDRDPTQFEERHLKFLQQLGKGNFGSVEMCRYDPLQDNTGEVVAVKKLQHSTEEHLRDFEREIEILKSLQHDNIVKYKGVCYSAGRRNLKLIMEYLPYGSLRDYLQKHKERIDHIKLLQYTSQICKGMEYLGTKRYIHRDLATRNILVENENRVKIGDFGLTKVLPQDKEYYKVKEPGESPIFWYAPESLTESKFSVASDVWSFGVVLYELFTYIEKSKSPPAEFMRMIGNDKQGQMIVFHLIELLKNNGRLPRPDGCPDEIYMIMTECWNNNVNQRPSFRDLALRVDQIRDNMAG

[12] = system: panel of 50 kinases; experiment: Kinase activity profiling; type: biochemical; settings: 1 μM final concentration
In short: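 Split-luciferase binding format, with the test compound first checked for false-positive activity against split-luciferase. Each Cfluc-kinase was co-translated with Fos-Nfluc in rabbit reticulocyte lysate at 30 C for 90 min. Lysate was incubated 30 min at room temperature with DMSO or 1 μM (final) test compound, then 1 h with a kinase-specific probe.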

[13] = biological target: T2, Stat5a; experiment: Stat5a dimerization by co-immunoprecipitation in PC-3 cells; type: cell-based; settings: read-out: IC50, Stat5a dimerization, FLAG- and MYC-tagged Stat5a, hPrl 10 nM 30 min
[14] = biological target: T2, Stat5a; experiment: Prl-induced nuclear translocation of Stat5a in PC-3 cells, immunofluorescence; type: cell-based; settings: 2 h, hPrl 10 nM 30 min
In short: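 PC-3 cells were infected with adenoviral wild-type Stat5a and prolactin receptor (MOI 4), serum-starved, pretreated 2 h with test compound or control compound, and stimulated 30 min with 10 nM prolactin. Fixed cells were stained with rabbit anti-Stat5 pAb (1:200) and fluorescein goat anti-rabbit IgG (1:200).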

[15] = biological target: Stat5a/b (Homo sapiens, UniProt P42229); experiment: EMSA of Stat5a/b binding to DNA; type: cell-based; settings: 25 μM, COS-7 cells, compared to Ctrl-treated cells
In short: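 COS-7 cells were transiently co-transfected with Stat5a and prolactin receptor plasmids, then serum-starved 10 h. They were pretreated 2 h with test compound or control compound and stimulated 30 min with 10 nM human prolactin. DNA binding was probed with the beta-casein gene Stat5 response element.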

[16] = biological target: T1, Stat3; experiment: Stat3 luciferase reporter assay in LNCaP cells; type: cell-based; settings: 6.0 μM, IL-6 50 ng/ml 16 h
In short: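 LNCaP cells were co-transfected with Stat3 (0.25 μg), IL-6 receptor (0.25 μg), Stat3-luciferase reporter (0.5 μg) and a normalisation plasmid (0.025 μg). Cells were serum-starved 10 h, pretreated with 6.0 μM test compound or control compound, and stimulated 16 h with 50 ng/ml IL-6. Relative luciferase activity is reported as the mean ± S.E. of three independent experiments run in triplicate.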

[17] = system: Bcl-xL and cyclin D1; experiment: Expression of Stat5a/b target genes cyclin D1 and Bcl-xL in PC cells, immunoblot; type: cell-based, human; settings: CWR22Rv1 and LNCaP cells, 48 h or 25 μM time course
[18] = system: Stat5a/b target genes in K562 cells; experiment: RNA expression profiling of K562 cells; type: cell-based; settings: 5 μM, 48 h
In short: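 RNA from vehicle- and test compound-treated cells, alongside Stat5a/b-shRNA and scramble-shRNA cells, was profiled in triplicate on Affymetrix Human Gene 1.0 ST arrays. Differential expression versus the matching control used t-tests with false discovery rate correction.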

[19] = system: CWR22Rv1 cells; experiment: Dead cell count by trypan blue exclusion, CWR22Rv1; type: cell-based, human; settings: 25 μM, 24 h
[20] = system: CWR22Rv1 cells; experiment: Nucleosomal DNA fragmentation ELISA, CWR22Rv1; type: cell-based, human; settings: 25 μM, 24 h, CWR22Rv1, parallel wells
[21] = system: caspase-3; experiment: Caspase-3 activation assay, CWR22Rv1; type: cell-based, human; settings: 12.5 μM, CWR22Rv1, 72 h
In short: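 CWR22Rv1 cells were exposed to 12.5 μM test compound or vehicle for set periods. Caspase-3 was captured with anti-caspase-3 mAb, and its cleavage of AFC substrate was read fluorometrically at 505 nm. In the rescue arm, cells were first infected with adenovirus carrying constitutively active Stat5a (MOI 2).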

[22] = system: LNCaP and CWR22Rv1 cells; experiment: Cell cycle analysis of PC cells; type: cell-based, human; settings: LNCaP and CWR22Rv1, 72 h
In short: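 LNCaP and CWR22Rv1 cells were treated with test compound, vehicle or control compound for up to 72 h. Cells were fixed, stained with propidium iodide plus RNase A, and analysed by flow cytometry in the FL-2 channel.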

[23] = system: CWR22Rv1 cells; experiment: Viability of CWR22Rv1 cells after Stat5a/b shRNA or control shRNA, trypan blue; type: cell-based, human; settings: 12.5 μM, 48 h
[24] = system: A549, CAPAN, T47D, HT1080, HepG2, COS-7, RC170N, CWR22Rv1, K562 cells; type: cell-based
[25] = system: CWR22Rv1 xenograft tumors; experiment: CWR22Rv1 prostate cancer xenograft tumor growth in nude mice; type: in vivo; settings: for decrease of nuclear Stat5a/b content in tumors: compared to vehicle (HPC)
In short: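 Castrated male athymic nude mice got 60-day sustained-release DHT pellets 3 days before s.c. flank inoculation of 1.5 × 10⁷ CWR22Rv1 cells in Matrigel (one tumor/mouse). After one week, mice were randomised (10/group) to daily i.p. test compound in 0.3% HPC (25, 50, 100 mg/kg), HPC alone or no treatment for 10 days. Tumors were measured three times weekly; volume = 3.14 × length × width × depth/6. Nuclear Stat5/Stat3 in harvested tumors were compared by mixed-model ANOVA with Bonferroni-adjusted pairwise tests.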

[26] = system: patient-derived PCs; experiment: Ex vivo organ explant culture of patient-derived prostate cancers; design: species or system human; settings: 7 days ex vivo explant organ culture
In short: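 Patient-derived prostate cancers from radical prostatectomies (n=11, Gleason 7) were grown as explant organ cultures for 7 days with test compound or control compound at set concentrations. A pre-culture zero sample was formalin-fixed for baseline nuclear Stat5a/b. Explants were scored by Stat5a/b immunohistochemistry and TUNEL.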

[27] = system: K562, KCL22 and BV173 cells (parental and imatinib-resistant); experiment: Growth of CML cell lines, trypan blue cell counts and colony formation; type: cell-based; settings: 5 μM, trypan blue exclusion and colony formation assay
[28] = system: CML-blast crisis cell lines; experiment: Cell cycle analysis of CML cells; type: cell-based; settings: 5 μM, 48 h
[29] = system: primary CML cells; experiment: Colony formation of primary CML-chronic phase cells from patients; type: cell-based, human; settings: three CML-chronic phase patients, methylcellulose
[30] = biological target: PAK1/2 (Homo sapiens, UniProt Q13153+Q13177)
[31] = system: SUP-B15, 12878 and 3798 cell lines; experiment: Cell viability; settings: 48 h, MTT
[32] = side-by-side with IST5-002, data not shown

Stat3 nuclear translocation [1]: effectively suppressed
SMILES: Cc1cc(Nc2nc(N[C@@H](C)c3ncc(F)cn3)ncc2Cl)n[nH]1 [AZD1480, reference compound]

SMILES: Nc1nc(F)nc2c1ncn2[C@@H]1O[C@H](CO)[C@@H](O)[C@@H]1O [Fludarabine, fludarabine]
Stat1 phosphorylation and activation [2]: inhibit
Stat5 activity [3]: not affecting

SMILES: Nc1ncnc2c1ncn2[C@@H]1O[C@@H]2COP(=O)(O)O[C@H]2[C@H]1O [cyclic AMP]
effect on Stat5a/b activation and transcriptional activity [4]: no effect

SMILES: Nc1nc2c(ncn2[C@@H]2O[C@H](COP(=O)(O)O)[C@@H](O)[C@H]2O)c(=O)[nH]1 [GMP]
effect on Stat5a/b activation and transcriptional activity [4, 32]: no effect

SMILES: Nc1ncnc2c1ncn2[C@@H]1O[C@H](COP(=O)(O)O)[C@@H](O)[C@H]1O [AMP]
effect on Stat5a/b activation and transcriptional activity [4, 32]: no effect

SMILES: O=P(O)(O)OC[C@H]1O[C@@H](n2cnc3c(NCc4ccccc4)ncnc32)[C@H](O)[C@@H]1O [IST5-002, N6-benzyladenosine-5-monophosphate]
pIC50 [5]: 5.82
pIC50 [6]: 5.46
concentration that blocked Bcr-Abl-induced Stat5a/b phosphorylation [7]: 5 µM
Bcr-Abl tyrosine phosphorylation levels [8]: did not affect
pIC50 [9]: 4.92
pIC50 [10]: 4.61
Phosphorylation of Jak2 [11]: unaffected
inhibition of kinases in a panel of 50 kinases [12]: no specific inhibition
pIC50 [13]: 4.96
concentration that abrogated Stat5a nuclear translocation [14]: 15 µM
reduction of binding of Stat5a/b to its DNA target sequence [15]: approximately 50%
Stat3 nuclear translocation [1]: no demonstrable effect
transcriptional activity of Stat3 [16]: failed to block
expression of Bcl-xL and cyclin D1 [17]: reduced expression
CISH expression change [18]: −2.3 fold
Cyclin D2 expression change [18]: −2.3 fold
Myc expression change [18]: −1.7 fold
Pim1 expression change [18]: −1.7 fold
Pim2 expression change [18]: −1.7 fold
SOCS3 expression change [18]: −1.3 fold
TRIB2 expression change [18]: −1.4 fold
increase in dead cells [19]: 5 fold
increase of nucleosomal DNA fragmentation [20]: 230%
increase in caspase-3 activation [21]: 3 fold
fraction of dead cells (sub-G1) in cell cycle analysis [22]: increased the fraction of dead cells
viability of CWR22Rv1 cells depleted of Stat5a/b (shStat5a/b) [23]: did not further affect
decrease in the number of viable PC cells expressing control shRNA ([23]; CWR22Rv1): 40%
viability of cell lines from other tissues ([24]; A549, CAPAN, T47D, HT1080, HepG2, COS-7): not affected
viability of cells with high Stat5a/b activation ([24]; CWR22Rv1 and K562, side-by-side): suppressed viability
viability of cell lines with low or no Stat5a/b activation ([24]; RC170N normal prostate epithelial cell line, HT1080): did not affect viability
decrease of nuclear Stat5a/b content in tumors ([25]; 25 mg/kg i.p. daily): 60%
decrease of nuclear Stat5a/b content in tumors ([25]; 50 mg/kg i.p. daily): 78%
decrease of nuclear Stat5a/b content in tumors ([25]; 100 mg/kg i.p. daily): 90%
Tumor growth ([25]; 25, 50 or 100 mg/kg i.p. daily, all treatment groups vs control groups): significantly (P<0.001) suppressed
viable tumor cells in xenograft tumors ([25]; IST5-002 groups vs. vehicle): massive loss of viable tumor cells
Intratumor levels of nuclear Stat3 ([25]; any of the doses tested): not altered
patient-derived PCs that responded by extensive loss of viable epithelium [26]: Eight out of 11
concentration at which loss of viable epithelium started ([26]; responders): 25 µM
growth of imatinib-sensitive and -resistant CML cells [27]: blocked the growth
apoptosis in cell cycle analysis [28]: increase in apoptosis
number of viable colonies of primary CML cells [29]: dramatic decrease
activity of PAK1/2 [30]: no specific inhibition
viability of EBV-immortalized B-cells that express no active Stat5a/b ([31]; 12878, 3798 cell lines): only marginal or no effect
viability of SUP-B15 (Bcr-Abl-driven ALL cell line) [31]: decreased viability
